Measurements as given in PMC8048816 (Angewandte Chemie (International Ed. in English), 2021).
Where two headings read alike, the source gives them in different places.

Tests used:
Assay type in all cases: binding
5FW‐LecA = target: T1, 5FW‐LecA (Pseudomonas aeruginosa, UniProt Q05097); experiment: protein-observed 19F; conditions: 1.5 mM catechol, 200 µM 5FW-LecA; n.s.=not significant
T1 sequence (Q05097 2-122 limits assumed): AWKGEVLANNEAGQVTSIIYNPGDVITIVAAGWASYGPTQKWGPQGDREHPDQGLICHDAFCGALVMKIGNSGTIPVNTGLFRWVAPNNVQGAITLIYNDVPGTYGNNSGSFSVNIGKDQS

LecA [1] = target: T2, LecA (Pseudomonas aeruginosa, UniProt Q05097); conditions: for FP with 2ME Inhibition [%] at 4 mM / FP Inhibition [%] at 4 mM: 4 mM catechol, average and std. dev. of 3 experiments; for FP with 2ME Inhibition [%] at 4 mM: with 2-mercaptoethanol; for FP Inhibition [%] at 4 mM: without 2-mercaptoethanol
T2 sequence (Q05097 2-122 limits assumed): T1 sequence (Q05097 2-122 limits assumed)
How it was run: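 Competitive fluorescence polarization assay measuring displacement of a Cy5-labelled galactoside probe from LecA. The Cy5 probe replaced an earlier fluorescein conjugate to avoid spectral overlap. Test compound at 4 mM, with or without 2-mercaptoethanol; some compounds at 25 % DMSO. Methyl α-D-galactoside as positive control. Percent inhibition given as average and std. dev. of 3 experiments.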

LecA [2] = target: T2, LecA; experiment: thermal shift assay; conditions: change of LecA melting point, 4 mM test compound, average of two experiments
human Langerin CRD = human Langerin CRD (Homo sapiens, UniProt Q9UJ71, V278A); experiment: 1H-15N HSQC NMR; conditions: 1 mM compound, 100 μM Langerin CRD
human Langerin CRD, sequence (Q9UJ71 202-320 V278A): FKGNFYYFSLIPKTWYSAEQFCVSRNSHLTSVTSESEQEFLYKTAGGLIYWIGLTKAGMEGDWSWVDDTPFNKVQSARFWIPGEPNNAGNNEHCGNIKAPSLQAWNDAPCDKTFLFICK

LecA [3] = target: T2, LecA; experiment: surface plasmon resonance
How it was run: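 Recombinant LecA was immobilized for SPR. Test compound was injected at two concentrations: 0.2 and 1 mM, or 0.2 and 0.5 mM for some compounds. Steady-state binding responses were read from sensorgrams. 0.1 mM pNPGal was injected as positive control to monitor LecA activity and normalize data. Kd came from multi-cycle kinetic analyses of prioritized compounds.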

Langerin ECD = Langerin ECD (Homo sapiens, UniProt Q9UJ71); experiment: 1H STD competition NMR with mannose; conditions: 1 mM compound, 20 μM Langerin ECD, 100 mM D-mannose
Langerin ECD, sequence (Q9UJ71 65-328 limits assumed): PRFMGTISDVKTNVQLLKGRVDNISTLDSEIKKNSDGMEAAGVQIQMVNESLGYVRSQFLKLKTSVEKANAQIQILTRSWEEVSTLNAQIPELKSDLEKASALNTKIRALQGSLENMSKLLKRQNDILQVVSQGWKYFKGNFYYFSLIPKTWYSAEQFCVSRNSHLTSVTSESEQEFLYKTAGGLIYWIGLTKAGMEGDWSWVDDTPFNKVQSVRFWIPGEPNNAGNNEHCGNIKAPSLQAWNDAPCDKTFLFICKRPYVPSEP

LecA [4] = target: T2, LecA; experiment: ligand-observed T1ρ relaxation NMR; conditions: for effect of excess Me‐α‐D‐Gal on T1ρ relaxation with LecA: displacement experiment; for T1ρ relaxation rate in presence of LecA: with vs without LecA
LecA [5] = target: T2, LecA; conditions: read-out: inhibition at 3.3 mM
How it was run: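 Purchased virtual-screening hits from the NCI Diversity IV set, selected for structural diversity, were tested once at 3.3 mM. Assay: the established competitive fluorescence polarization assay, scoring displacement of a fluorescent galactoside ligand from LecA as percent inhibition.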

[6] = read-out: FP Inhibition [%] at 4 mM
[7] = read-out: FP with 2ME Inhibition [%] at 4 mM

Row | SMILES | PrOF NMR CSP of W42 [ppm] (5FW‐LecA) | FP with 2ME Inhibition [%] at 4 mM (LecA [1]) | FP Inhibition [%] at 4 mM (LecA [1]) | TSA ΔT [K] (LecA [2]) | chemical shift perturbations of Langerin CRD resonances (human Langerin CRD) | inhibition at 4000 µM (LecA [1]; [6]) [%] | inhibition at 4000 µM (LecA [1]; [7]) [%] | Kd (LecA [3]) [µM] | ligand efficiency (LecA [3]; from SPR Kd) | reduction in peak intensities in STD NMR spectra in presence of mannose (Langerin ECD) [%] | effect of excess Me‐α‐D‐Gal on T1ρ relaxation with LecA (LecA [4]) | T1ρ relaxation rate in presence of LecA (LecA [4]) | inhibition at 3300 µM (LecA [5]) [%]
1 | Oc1ccccc1O [Compound 1, catechol] | n.s. | none | inconcl. | −4.5 K | – | – | – | – | – | – | – | – | –
2 | N#Cc1cccc(O)c1O [Compound 3, 3‐cyano catechol] | 0.045 ppm | – | – | +1.8 K | promoted chemical shift perturbations (CSPs) | 23 ± 2 | 23 | 1110 ± 70 | 0.40 | 65 | – | – | –
3 | Cc1ccc(O)c(O)c1 [Compound 11, 4‐methyl catechol] | n.s. | none | inconcl. | −11.0 K | – | – | – | – | – | – | – | – | –
4 | CC(C)(C)c1ccc(O)c(O)c1 [Compound 13, 4‐tert‐butyl catechol] | 0.130 ppm | none | inconcl. | −15.4 K | – | – | – | – | – | – | no significant effect | much weaker | –
5 | CC(C)C(=O)c1ccc(O)c(O)c1 [Compound 21, 4‐isobutyryl catechol] | 0.08 ppm | – | – | +0.35 K | – | 10 ± 2 | 11 ± 2 | – | – | – | fully reversed to the free state | strongly increased | ~10
6 | O=C(c1ccccc1)c1ccc(O)c(O)c1 [Compound 23, 4‐benzoyl catechol] | 0.110 ppm | – | – | +0.36 K | – | 39 ± 5 | 39 | – | – | – | – | – | –
7 | O=C(c1ccc(Cl)cc1)c1ccc(O)c(O)c1 [Compound 24, 4‐parachlorobenzoyl catechol] | 0.185 ppm | – | – | – | – | 29 ± 3 | 22 ± 2 | – | – | – | – | – | –
